Tests used:
Dynamic light scattering = format: physicochemical; conditions: DLS at stock concentration, 15 measurements, regularization fit
Method in brief: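 Samples were spun 15 min at 18 000 g and measured at stock concentration at 100% laser power until intensity readings were consistent. 15 measurements per sample gave the size distribution by regularization fit. Effective radius and aggregation by intensity and by mass were reported. Controls were maleimide-capped XTEN (negative) and BSA (positive), with BSA re-measured after 10 min at 80 °C and 5 min on ice.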

HIV-1Ba-L = test: In vitro antiviral MAGI assay; format: cell-based; conditions: read-out: IC50 for inhibition of virus replication, MAGI CCR5 cells, 48 h, β-galactosidase read-out (Gal-screen), triplicate
Method in brief: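 MAGI CCR5 cells are HeLa-derived, express CXCR4, CD4 and CCR5, and carry an HIV-1 LTR–β-galactosidase reporter. Cells were plated at 1 × 10^4 per well and adhered overnight at 37 °C. Medium was replaced with the compound range (up to 10 nM), then HIV-1Ba-L was added. After 48 h, lysates were read with Gal-screen and expressed as % of the no-compound blank. Tested in triplicate with unmodified-peptide and capped-XTEN controls.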

[1] = format: physicochemical; conditions: as E13; dimer peak of the precursor before conjugation
Method in brief: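 Vydac C4 column (5 μm, 300 Å, 4.6 × 150 mm), ambient temperature, 1 mL/min. Equilibrated at 5% B, then a linear gradient of 5–50% B over 45 min. 20 μg protein injected. Absorbance read at 214 nm. The thiol-XTEN precursor was run before conjugation.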

[2] = dosed in rats; cited from earlier work

Substance | aggregation by intensity (Dynamic light scattering) [%] | aggregation by mass (Dynamic light scattering) [%] | further results
BSA (heat treated): heat-treated BSA, positive control for aggregation in DLS | 92.2 | 28 | –
BSA (not heat treated): BSA (Fermentas), DLS control before heat treatment | 0 | 0 | –
Enfuvirtide | – | – | IC50 (HIV-1Ba-L): 0.38 nM
SAGSPTPGTSESATPESGPGSEPATSGSETPGTSESATPESGPGSEPATSGSETPGTSESATPESGPGTSTEPSEGSAPGTSESATPESGPGSPAGSPTSTEEGSPAGSPTSTEEGSPAGSPTSTEEGTSESATPESGPGTSTEPSEGSAPGTSESATPESGPGSEPATSGSETPGTSESATPESGPGSEPATSGSETPGTSESATPESGPGTSTEPSEGSAPGSPAGSPTSTEEGTSESATPESGPGSEPATSGSETPGTSESATPESGPGSPAGSPTSTEEGSPAGSPTSTEEGTSTEPSEGSAPGTSESATPESGPGTSESATPESGPGTSESATPESGPGSEPATSGSETPGSEPATSGSETPGSPAGSPTSTEEGTSTEPSEGSAPGTSTEPSEGSAPGSEPATSGSETPTAEAAGCGTAEAASASR [XTEN-1] | – | – | C4 RPC retention time of suspected disulfide-bonded dimer [1]: 21.2 min
enfuvirtide | – | – | half-life in rats [2]: 2.8 h

Source: paper PMC4157762 (Bioconjugate Chemistry, 2014)
